Test results from ChEMBL document CHEMBL5230083, “Novel 2, 5-diketopiperazine derivatives as potent selective histone deacetylase 6 inhibitors: Rational design, synthesis and antiproliferative activity” (Eur J Med Chem, 2020).
pIC50: −log10 of the molar value.

Tests used:
[1] = test system: SK-OV-3; test: Antiproliferative activity against human SK-OV-3 cells assessed as cell growth at 10 uM incubated for 48 hrs by SRB assay relative to control; assay type: functional; conditions: read-out: Activity
Outline: (§1)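 NCI-60 single-dose screen: compounds tested at 10 μM, and growth percent of each cell line calculated. The full method follows the NCI DTP protocol.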

[2] = test system: CCRF-CEM; test: Antiproliferative activity against human CCRF-CEM cells assessed as cell growth at 10 uM incubated for 48 hrs by SRB assay relative to control; assay type: functional; conditions: read-out: Activity
Outline: (§2)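 Single-concentration screen at 10 μM run by NCI on its NCI-60 human tumour panel (blood, lung, colon, CNS, melanoma, ovary, kidney, prostate, breast), following the NCI-60 published methodology. Read-out is growth percent relative to untreated cells.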

[3] = test system: SK-MEL-5; test: Antiproliferative activity against human SK-MEL-5 cells assessed as cell growth at 10 uM incubated for 48 hrs by SRB assay relative to control; assay type: functional; conditions: read-out: Activity; outline: as §1
[4] = test system: BT-549; test: Antiproliferative activity against human BT-549 cells assessed as cell growth at 10 uM incubated for 48 hrs by SRB assay relative to control; assay type: functional; conditions: read-out: Activity; outline: as §2
[5] = test system: SK-MEL-2; test: Antiproliferative activity against human SK-MEL-2 cells assessed as cell growth at 10 uM incubated for 48 hrs by SRB assay relative to control; assay type: functional; conditions: read-out: Activity; outline: as §2
[6] = test system: UACC-257; test: Antiproliferative activity against human UACC-257 cells assessed as cell growth at 10 uM incubated for 48 hrs by SRB assay relative to control; assay type: functional; conditions: read-out: Activity; outline: as §1
[7] = test system: OVCAR-8; test: Antiproliferative activity against human OVCAR-8 cells assessed as cell growth at 10 uM incubated for 48 hrs by SRB assay relative to control; assay type: functional; conditions: read-out: Activity; outline: as §2
[8] = test system: SK-MEL-28; test: Antiproliferative activity against human SK-MEL-28 cells assessed as cell growth at 10 uM incubated for 48 hrs by SRB assay relative to control; assay type: functional; conditions: read-out: Activity; outline: as §2
[9] = test system: OVCAR-3; test: Antiproliferative activity against human OVCAR-3 cells assessed as cell growth at 10 uM incubated for 48 hrs by SRB assay relative to control; assay type: functional; conditions: read-out: Activity; outline: as §2
[10] = test system: CAKI-1; test: Antiproliferative activity against human CAKI-1 cells assessed as cell growth at 10 uM incubated for 48 hrs by SRB assay relative to control; assay type: functional; conditions: read-out: Activity; outline: as §2
[11] = test system: SNB-75; test: Antiproliferative activity against human SNB-75 cells assessed as cell growth at 10 uM incubated for 48 hrs by SRB assay relative to control; assay type: functional; conditions: read-out: Activity; outline: as §1
[12] = test system: UACC-62; test: Antiproliferative activity against human UACC-62 cells assessed as cell growth at 10 uM incubated for 48 hrs by SRB assay relative to control; assay type: functional; conditions: read-out: Activity; outline: as §1
[13] = test system: M14; test: Antiproliferative activity against human M14 cells assessed as cell growth at 10 uM incubated for 48 hrs by SRB assay relative to control; assay type: functional; conditions: read-out: Activity; outline: as §2
[14] = test system: U-251; test: Antiproliferative activity against human U-251 cells assessed as cell growth at 10 uM incubated for 48 hrs by SRB assay relative to control; assay type: functional; conditions: read-out: Activity; outline: as §1
[15] = test system: HCT-15; test: Antiproliferative activity against human HCT-15 cells assessed as cell growth at 10 uM incubated for 48 hrs by SRB assay relative to control; assay type: functional; conditions: read-out: Activity; outline: as §2
[16] = test system: OVCAR-5; test: Antiproliferative activity against human OVCAR-5 cells assessed as cell growth at 10 uM incubated for 48 hrs by SRB assay relative to control; assay type: functional; conditions: read-out: Activity; outline: as §2
[17] = test system: U-266; test: cells; assay type: functional, cell-based; conditions: Homo sapiens, U-266, 72 h
[18] = test system: NCI/ADR-RES; test: Antiproliferative activity against human NCI/ADR-RES cells assessed as cell growth at 10 uM incubated for 48 hrs by SRB assay relative to control; assay type: functional; conditions: read-out: Activity; outline: as §2
[19] = molecular target: T1, Histone deacetylase 8 (Homo sapiens, UniProt Q9BY41); test: Inhibition of HDAC8 (unknown origin) using Fluor de lys as substrate by fluorescence based analysis
T1 sequence (Q9BY41 whole entry): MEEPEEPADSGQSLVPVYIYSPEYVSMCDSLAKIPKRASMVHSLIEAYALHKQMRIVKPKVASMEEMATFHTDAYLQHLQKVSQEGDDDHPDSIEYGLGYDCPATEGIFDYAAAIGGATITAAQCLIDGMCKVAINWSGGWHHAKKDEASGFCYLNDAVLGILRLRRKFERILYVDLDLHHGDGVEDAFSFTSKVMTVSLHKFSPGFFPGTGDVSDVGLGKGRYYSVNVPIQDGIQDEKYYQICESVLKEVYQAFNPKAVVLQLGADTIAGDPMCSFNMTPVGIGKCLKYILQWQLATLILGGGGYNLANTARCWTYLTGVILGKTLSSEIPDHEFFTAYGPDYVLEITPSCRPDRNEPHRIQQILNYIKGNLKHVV

[20] = test system: KM12; test: Antiproliferative activity against human KM12 cells assessed as cell growth at 10 uM incubated for 48 hrs by SRB assay relative to control; assay type: functional; conditions: read-out: Activity; outline: as §2
[21] = test system: Hs-578T; test: Antiproliferative activity against human Hs-578T cells assessed as cell growth at 10 uM incubated for 48 hrs by SRB assay relative to control; assay type: functional; conditions: read-out: Activity; outline: as §2
[22] = test system: SR; test: Antiproliferative activity against human SR cells assessed as cell growth at 10 uM incubated for 48 hrs by SRB assay relative to control; assay type: functional; conditions: read-out: Activity; outline: as §1
[23] = test system: Malme-3M; test: Antiproliferative activity against human Malme-3M cells assessed as cell growth at 10 uM incubated for 48 hrs by SRB assay relative to control; assay type: functional; conditions: read-out: Activity; outline: as §2
[24] = test system: ACHN; test: Antiproliferative activity against human ACHN cells assessed as cell growth at 10 uM incubated for 48 hrs by SRB assay relative to control; assay type: functional; conditions: read-out: Activity; outline: as §2
[25] = test system: NCI-H460; test: Antiproliferative activity against human NCI-H460 cells assessed as cell growth at 10 uM incubated for 48 hrs by SRB assay relative to control; assay type: functional; conditions: read-out: Activity; outline: as §2
[26] = test system: 786-0; test: Antiproliferative activity against human 786-0 cells assessed as cell growth at 10 uM incubated for 48 hrs by SRB assay relative to control; assay type: functional; conditions: read-out: Activity; outline: as §2
[27] = test system: RPMI-8226; test: Antiproliferative activity against human RPMI-8226 cells assessed as cell growth at 10 uM incubated for 48 hrs by SRB assay relative to control; assay type: functional; conditions: read-out: Activity; outline: as §2
[28] = test system: LOX IMVI; test: Antiproliferative activity against human LOX IMVI cells assessed as cell growth at 10 uM incubated for 48 hrs by SRB assay relative to control; assay type: functional; conditions: read-out: Activity; outline: as §2
[29] = test system: EKVX; test: Antiproliferative activity against human EKVX cells assessed as cell growth at 10 uM incubated for 48 hrs by SRB assay relative to control; assay type: functional; conditions: read-out: Activity; outline: as §2
[30] = test system: TK-10; test: Antiproliferative activity against human TK-10 cells assessed as cell growth at 10 uM incubated for 48 hrs by SRB assay relative to control; assay type: functional; conditions: read-out: Activity; outline: as §1
[31] = test system: UO-31; test: Antiproliferative activity against human UO-31 cells assessed as cell growth at 10 uM incubated for 48 hrs by SRB assay relative to control; assay type: functional; conditions: read-out: Activity; outline: as §1
[32] = test system: SF-539; test: Antiproliferative activity against human SF-539 cells assessed as cell growth at 10 uM incubated for 48 hrs by SRB assay relative to control; assay type: functional; conditions: read-out: Activity; outline: as §2
[33] = test system: HOP-92; test: Antiproliferative activity against human HOP-92 cells assessed as cell growth at 10 uM incubated for 48 hrs by SRB assay relative to control; assay type: functional; conditions: read-out: Activity; outline: as §2
[34] = test system: DU-145; test: Antiproliferative activity against human DU-145 cells assessed as cell growth at 10 uM incubated for 48 hrs by SRB assay relative to control; assay type: functional; conditions: read-out: Activity; outline: as §2

pIC50 [17]	pIC50 [19]	SMILES	growth at 10 µM [1]	growth at 10 µM [2]	growth at 10 µM [3]	growth at 10 µM [4]	growth at 10 µM [5]	growth at 10 µM [6]	growth at 10 µM [7]	growth at 10 µM [8]	growth at 10 µM [9]	growth at 10 µM [10]	growth at 10 µM [11]	growth at 10 µM [12]	growth at 10 µM [13]	growth at 10 µM [14]	growth at 10 µM [15]	growth at 10 µM [16]	growth at 10 µM [18]	growth at 10 µM [20]	other results
4.36	6.29	O=C1CN(Cc2ccc(C(=O)NO)cc2)C(=O)[C@@H](Cc2c[nH]c3ccccc23)N1	96.5%	103%	108%	98.2%	113%	96.1%	94.8%	110%	104%	93.8%	94.5%	95.5%	94.2%	96.7%	103%	107%	104%	102%	growth at 10 µM [21]: 104%; growth at 10 µM [22]: 115%; growth at 10 µM [23]: 94.6%; growth at 10 µM [24]: 104%; growth at 10 µM [25]: 104%; growth at 10 µM [26]: 83%; growth at 10 µM [27]: 104%; growth at 10 µM [28]: 106%; growth at 10 µM [29]: 106%; growth at 10 µM [30]: 103%; growth at 10 µM [31]: 91.1%; growth at 10 µM [32]: 107%; growth at 10 µM [33]: 104%; growth at 10 µM [34]: 107%
4.59	6.84	O=C(NO)c1ccc(CN2CC(=O)N(Cc3ccccc3)[C@H](Cc3ccccc3)C2=O)cc1	90.4%	72%	96.7%	103%	99.4%	69.3%	75%	95.4%	79.7%	96.5%	69.4%	87.5%	90.4%	81.3%	74.3%	97.8%	94.5%	86.9%	growth at 10 µM [21]: 82%; growth at 10 µM [22]: 63.5%; growth at 10 µM [23]: 77.1%; growth at 10 µM [24]: 90.6%; growth at 10 µM [25]: 81.6%; growth at 10 µM [26]: 94.8%; growth at 10 µM [27]: 58.6%; growth at 10 µM [28]: 93.2%; growth at 10 µM [29]: 88.2%; growth at 10 µM [30]: 88.1%; growth at 10 µM [31]: 69.5%; growth at 10 µM [32]: 87.3%; growth at 10 µM [33]: 102%; growth at 10 µM [34]: 87%
